Only some compounds are listed: those with a hit (about 5.8% of all), similar ones and a draw of the others.
KDM4C inh – KDM4C (human) demethylase inhibition. Q9H3R0. GST-KDM4C 2-372, H3K9me3 peptide, LANCE TR-FRET. inhibition, % at 12.5 µM. hit rate 0.15% among 96,000;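 active = mean replicate inhibition above about 25%, with at least 55% of replicates also reaching it, limit read from the data, passing the limit was not always enough; inconclusive = only one of those two conditions met; inactive = neither condition met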
Target sequence (Q9H3R0 2-372 limits assumed): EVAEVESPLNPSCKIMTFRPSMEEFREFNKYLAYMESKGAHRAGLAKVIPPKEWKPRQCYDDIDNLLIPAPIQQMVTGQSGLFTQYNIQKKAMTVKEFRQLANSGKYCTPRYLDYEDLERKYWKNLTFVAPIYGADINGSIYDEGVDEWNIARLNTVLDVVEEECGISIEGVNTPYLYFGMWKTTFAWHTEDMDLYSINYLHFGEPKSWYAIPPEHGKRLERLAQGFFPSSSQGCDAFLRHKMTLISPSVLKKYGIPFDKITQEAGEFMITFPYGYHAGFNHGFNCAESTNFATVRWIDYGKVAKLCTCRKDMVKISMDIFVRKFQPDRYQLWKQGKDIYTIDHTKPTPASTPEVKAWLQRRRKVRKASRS
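System – N-terminal GST-fused human GASC-1 (KDM4C) fragment, residues 2-372 · Input – enzyme final amount 10 nM · Technique – LANCE TR-FRET, Eu antibody, ULight-streptavidin, EDTA, ex 340 nm, em 618/671 nm · Medium – HEPES buffer, pH 7.5, plus ascorbate · Incubation – enzyme reaction 30 min, then detection 60 min, both room temperature · Reagent – H3K9me3 peptide with Fe(II)/2OG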
IDH1 R132H inh – blocks human IDH1 R132H reductase activity | O75874 | diaphorase/resazurin fluorescence, 60 min | inhibition, % at 10 µM | hit rate 0.18% among 70,000; in the data active = inhibition above about 34%; inconclusive = no clear call, values can overlap the other calls; inactive = below about 11%;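 note: 0% = DMSO and 100% = no enzyme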
Target sequence (O75874 whole entry R132H): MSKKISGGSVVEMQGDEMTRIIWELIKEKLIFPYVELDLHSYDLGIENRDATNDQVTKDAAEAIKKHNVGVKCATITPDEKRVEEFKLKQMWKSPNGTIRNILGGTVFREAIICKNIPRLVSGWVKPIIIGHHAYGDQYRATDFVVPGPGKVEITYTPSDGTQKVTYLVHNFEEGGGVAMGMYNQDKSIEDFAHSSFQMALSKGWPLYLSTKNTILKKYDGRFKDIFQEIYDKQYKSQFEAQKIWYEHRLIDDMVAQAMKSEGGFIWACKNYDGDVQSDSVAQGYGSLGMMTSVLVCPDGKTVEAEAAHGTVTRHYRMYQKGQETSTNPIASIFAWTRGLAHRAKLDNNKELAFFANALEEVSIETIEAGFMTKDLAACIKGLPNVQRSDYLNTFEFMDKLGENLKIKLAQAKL
Pf Dd2 growth – blocks growth of Plasmodium falciparum Dd2 parasites; P. falciparum Dd2 growth, SYBR Green, 72 h; stronger effect = lower value; activity change, % at 10 µM; hit rate 2.3% among 94,000; in the data active = activity change below about -80%; inconclusive = no clear call, values can overlap the other calls
T cruzi growth-1 – blocks T. cruzi growth in NIH3T3 culture; T. cruzi beta-gal in NIH3T3, GalScreen luminescence, 90 h; inhibition, % at 8.34 µM; hit rate 5.9% among 77,000;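 active = mean inhibition above about 93%, with at least 55% of replicates each passing it, limit read from the data, passing the limit was not always enough; inconclusive = only one of those two conditions holds; inactive = neither condition holds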
T cruzi growth-2 – blocks T. cruzi growth in NIH3T3 host cells. inhibition, % at 8.35 µM. shares compounds with T cruzi growth-1. hit rate 72% among 5,600. AID 651739. T. cruzi beta-gal in NIH3T3, GalScreen luminescence, 90 h;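 active = mean replicate inhibition above about 95% and at least 55% of replicates individually reaching it, limit read from the data; inconclusive = only one of the two criteria is met; inactive = neither criterion is met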
T cruzi growth-3 – blocks T. cruzi growth in NIH3T3 host cells; hit rate 21% among 5,600; inhibition, % at 2.09 µM; shares compounds with T cruzi growth-1; T. cruzi beta-gal in NIH3T3, GalScreen luminescence, 90 h;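 active = mean inhibition above about 95%, with at least 55% of replicates also reaching it, limit read from the data; inconclusive = meets just one of the two conditions; inactive = meets neither condition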;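 note: plate controls were neutral control median for no effect and positive control median for full effect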
3T3 cytotox – kills mouse NIH/3T3 fibroblasts. cytotoxicity (signal decrease), % at 8.35 µM. AID 651742. shares compounds with T cruzi growth-1. hit rate 14% among 5,600. NIH/3T3 viability, CellTiter-Glo ATP luminescence, 90 h;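 active = mean signal decrease across replicates above about 35% based on untreated-well scatter, with enough replicates individually passing, limit read from the data; inconclusive = no rule stated though some were filed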;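 note: 0% = median of neutral control wells and 100% = median of positive control wells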
3T3 cytotox 2 – NIH/3T3 (mouse) viability loss. NIH/3T3 viability, CellTiter-Glo ATP luminescence, 90 h. inhibition, % at 24.9 µM. hit rate 56% among 5,600. shares compounds with T cruzi growth-1;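 active = mean loss of cell viability signal at or above a set limit, and enough replicates individually reaching it; inconclusive = meets only the mean limit or only the replicate share; inactive = meets neither condition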;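 note: 0% = median of neutral control wells and 100% = median of positive control wells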
Numbers without * were called inactive; ? = inconclusive; . = no result shown.

SMILES | KDM4C inh | IDH1 R132H inh | Pf Dd2 growth | T cruzi growth-1 | T cruzi growth-2 | T cruzi growth-3 | 3T3 cytotox | 3T3 cytotox 2
Cc1ccc(S(=O)(=O)N[C@@H]2CC[C@H](CCn3cc(-c4cccnc4)nn3)O[C@@H]2CO)cc1 | 0.4 | -0.7 | 21.5 | 23.0 | . | . | . | .
COc1ccccc1-c1ccc([C@@H]2[C@@H](C#N)N(C(=O)C3CCC3)[C@H]2CO)cc1 | -0.1 | . | 3.9 | 48.5 | . | . | . | .
COc1ccc(C#Cc2ccc([C@H]3[C@@H](CO)N4CCCCN(C(=O)Nc5ccc(F)cc5)C[C@H]34)cc2)cc1 | -2.7 | . | -66.4 | 87.6 | . | . | . | .
CC(C)CC#Cc1cnc2c(c1)C(=O)N([C@@H](C)CO)C[C@@H](C)[C@@H](CN(C)C(=O)Nc1cccc(F)c1)O2 | 0.2 | . | -8.2 | 89.3 | . | . | . | .
C[C@@H]1CN([C@@H](C)CO)C(=O)c2cc(NC(=O)C3CCCCC3)ccc2O[C@@H](C)CCCCO[C@@H]1CN(C)Cc1ccccc1 | 2.0 | . | -23.3 | 96.7 | . | . | . | .
C[C@@H]1CN([C@H](C)CO)C(=O)c2c(c3ccccc3n2C)-c2ccccc2CO[C@@H]1CN(C)S(=O)(=O)c1cn(C)cn1 | -1.6 | . | 16.1 | 90.0 | . | . | . | .
C[C@@H]1CCCCO[C@@H](CN(C)S(=O)(=O)c2ccc(F)cc2)[C@H](C)CN([C@@H](C)CO)C(=O)c2cc(NS(=O)(=O)c3ccc(F)cc3)ccc2O1 | -1.6 | . | -20.1 | 109.2* | 105.7* | 85.5 | -0.1 | 10.8
C[C@@H]1CN([C@@H](C)CO)S(=O)(=O)c2ccc(C#CCN(C)C)cc2O[C@@H]1CN(C)C(=O)C1CCCCC1 | 3.2 | 2.5 | -10.8 | . | . | . | . | .
C[C@@H]1CCCCO[C@@H](CN(C)CC2CC2)[C@H](C)CN([C@@H](C)CO)C(=O)c2cc(NC(=O)Nc3ccccc3)ccc2O1 | 15.2 | . | 2.2 | 82.5 | . | . | . | .
CCc1cnc(N2[C@H](C#N)[C@@H](c3ccc(-c4cccc(F)c4)cc3)[C@@H]2CO)s1 | -1.7 | . | -21.6 | ? | 104.4* | 52.0 | -3.9 | 100.0*
CNC[C@H]1Oc2ccc(NC(=O)Cn3cnnn3)cc2C(=O)N([C@@H](C)CO)C[C@@H]1C | 1.8 | 3.9 | 41.5 | 14.1 | . | . | . | .
O=C(Nc1cccc(F)c1)N1CCCCN2[C@H](CO)[C@@H](c3ccc(-c4ccccc4F)cc3)[C@H]2C1 | -0.5 | . | -45.2 | 107.9* | 89.3 | 106.5* | 74.6* | 105.0*
C[C@@H]1CN([C@H](C)CO)S(=O)(=O)c2ccc(C#CC3CC3)cc2O[C@H]1CN(C)C(=O)C1CC1 | -1.3 | . | -6.2 | 59.7 | . | . | . | .
CCCNC(=O)N1[C@H](C#N)[C@@H](c2ccc(C#Cc3cccc(F)c3)cc2)[C@@H]1CO | -2.5 | . | -54.4 | 100.4* | 102.0* | 92.1 | 9.1 | -2.4
Cc1ccc(S(=O)(=O)Nc2ccc3c(c2)C(=O)N([C@@H](C)CO)C[C@@H](C)[C@@H](CN(C)C(=O)Nc2ccc(F)cc2)OCCCC[C@H](C)O3)cc1 | -0.4 | 1.0 | -72.1 | -2.4 | . | . | . | .
COC(=O)c1ccccc1NC(=O)C(C)Oc1cccc(Cl)c1 (stereo unspecified) | . | 0.1 | . | . | . | . | . | .
C[C@@H]1CCCCO[C@@H](CN(C)CC2CC2)[C@@H](C)CN([C@H](C)CO)C(=O)c2cc(NC(=O)Nc3ccccc3)ccc2O1 | -1.3 | . | -83.9* | 96.7* | 38.7 | 3.0 | -1.6 | 7.1
C[C@@H]1CN([C@H](C)CO)S(=O)(=O)c2ccc(-c3cccc(C#N)c3)cc2O[C@H]1CN(C)C | 7.7 | 0.4 | -18.3 | 110.4* | 87.3 | 27.8 | 25.2 | 36.5*
C[C@@H]1CCCCO[C@H](CN(C)S(=O)(=O)c2ccc(Cl)cc2)[C@@H](C)CN([C@H](C)CO)C(=O)c2cc(NC(=O)c3ccccc3)ccc2O1 | -2.1 | 8.4 | -77.7 | 104.2 | . | . | . | .
CCC(=O)N1CCCCN2[C@H](C1)[C@@H](c1ccc(-c3cccnc3)cc1)[C@@H]2CO | 0.4 | . | -24.7 | -26.0 | . | . | . | .
CCC(=O)N1CCCCN2[C@H](CO)[C@@H](c3ccc(C#Cc4ccccc4F)cc3)[C@@H]2C1 | -1.7 | . | -13.2 | ? | 100.9* | 52.9 | 21.2 | 104.4*
C[C@@H]1CCCCO[C@H](CN(C)S(C)(=O)=O)[C@H](C)CN([C@@H](C)CO)C(=O)c2cc(N(C)C)ccc2O1 | 9.3 | -1.1 | -3.3 | 108.0* | 51.9 | -12.7 | -32.7 | -31.4
COC(=O)C[C@@H]1CC[C@@H]2[C@H](COc3ccc(NS(=O)(=O)c4ccc(C)cc4)cc3C(=O)N2C)O1 | -3.4 | . | -10.9 | 107.5* | 100.5* | 11.2 | 8.2 | -7.4
C[C@H]1CCCCO[C@@H](CN(C)C(=O)Nc2ccccc2)[C@@H](C)CN([C@@H](C)CO)C(=O)c2cc(NC(=O)Nc3ccc4c(c3)OCO4)ccc2O1 | 0.7 | 0.5 | 0.7 | 122.7* | 113.4* | 59.5 | 8.0 | -2.5
C[C@H](CO)N1C[C@H](C)[C@H](CN(C)C(=O)Nc2ccc(C(F)(F)F)cc2)OCCCC[C@H](C)Oc2ccc(NC(=O)c3ccncc3)cc2C1=O | 0.0 | . | -67.8 | 107.4* | 108.7* | 99.1* | 22.6 | 37.2*
SMILES | KDM4C inh | IDH1 R132H inh | Pf Dd2 growth | T cruzi growth-1 | T cruzi growth-2 | T cruzi growth-3 | 3T3 cytotox | 3T3 cytotox 2
COCC(=O)N1CC[C@H]2[C@H](CO)Nc3ccc(-c4cccc(C#N)c4)cc3[C@H]21 | -2.3 | . | 30.6 | 69.9 | . | . | . | .
C[C@H](CO)N1C[C@H](C)[C@H](CN(C)Cc2ccc(-c3ccccc3)cc2)Oc2ccc(NC(=O)Nc3ccc4c(c3)OCO4)cc2CC1=O | -1.2 | 1.9 | -4.9 | 64.6 | . | . | . | .
C[C@H](CO)N1C[C@H](C)[C@@H](CN(C)C(=O)C2CCCCC2)Oc2cc(C#CC3CC3)ccc2S1(=O)=O | -1.5 | . | -8.6 | ? | 104.7* | 71.4 | 18.1 | 42.6*
COc1ccc(-c2ccc([C@H]3[C@@H](CO)N4CCCCN(S(=O)(=O)c5cccs5)C[C@@H]34)cc2)cc1 | -1.3 | . | 1.6 | 107.4* | 116.3* | 89.5 | 22.5 | 9.8
C[C@@H]1CN([C@@H](C)CO)S(=O)(=O)c2ccc(/C=C/c3ccccc3)cc2O[C@@H]1CN(C)Cc1cncnc1 | -2.9 | -3.8 | -2.9 | 108.1* | ? | 89.4 | 57.8* | 70.0*
O=C(Nc1ccc(S(=O)(=O)Nc2ncccn2)cc1)c1cccc(I)c1 | . | 0.1 | . | . | . | . | . | .
Cc1ccc(-c2ccc3c(c2)O[C@@H](CN(C)C(=O)C2CCCCC2)[C@@H](C)CN([C@@H](C)CO)S3(=O)=O)cc1 | -3.1 | -1.7 | -66.6 | 124.8* | 99.8* | 92.8 | 22.1 | 105.9*
C[C@@H]1CN([C@H](C)CO)C(=O)c2cccc(NC(=O)NC3CCCCC3)c2O[C@@H]1CN(C)Cc1ccc(Oc2ccccc2)cc1 | 0.1 | 1.1 | -49.3 | 48.5 | . | . | . | .
COc1ccc(NC(=O)N2CCCCN3[C@H](CO)[C@H](c4ccc(-c5ccccc5C)cc4)[C@H]3C2)cc1 | -2.0 | . | -43.0 | 48.3 | . | . | . | .
COC(=O)c1cc(NC(=O)CN(c2cc(C)cc(C)c2)S(C)(=O)=O)ccc1Cl | . | 0.9 | . | . | . | . | . | .

High-throughput results as filed in PubChem BioAssay.
